Source: ChEMBL document CHEMBL2331285, “Optimization of 3,5-dimethylisoxazole derivatives as potent bromodomain ligands” (J Med Chem, 2013)
Calls of active or inactive are those of the source. The rule behind the calls is not given here.

Experiments:
Homo sapiens = species on record: Homo sapiens; assay: Selectivity ratio of IC50 for CREBBP bromodomain to IC50 for human BRD4 bromodomain 1 (unknown origin)
Outline: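 IC50 ratio, both values from AlphaScreen peptide displacement (protein and peptide 50 nM each, duplicates, sigmoidal fit). BRD4(1) used biotinylated tetra-acetylated H4 peptide (SGRGK(Ac)GGK(Ac)GLGK(Ac)GGAK(Ac)RHRK-biotin); CREBBP used biotinylated H3K56Ac peptide.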

A549 = assay: Cytotoxicity against human A549 cells after 72 hrs by MTS assay; type: functional, cell-based; details: A549, 72 h
NCI-H1975 [1] = assay: Cytotoxicity against human NCI-H1975 cells after 10 to 14 days by crystal violet staining based clonogenic survival assay; type: functional, cell-based
U2OS = assay: Cytotoxicity against human U2OS cells after 24 hrs by WST-1 assay; type: functional, cell-based
NCI-H1975 [2] = assay: Cytotoxicity against human NCI-H1975 cells after 72 hrs by MTS assay; type: functional, cell-based; details: NCI-H1975, 72 h
HeLa = assay: Cytotoxicity against human HeLa cells after 24 hrs by WST-1 assay; type: functional, cell-based
CREB-binding protein = CREB-binding protein (Homo sapiens, UniProt Q92793); assay: Binding affinity to CREBBP bromodomain (unknown origin) using H3K56Ac peptide by amplified luminescent proximity homogeneous assay
[3] = target: Bromodomain-containing protein 4 (Homo sapiens, UniProt O60885); assay: Binding affinity to human BRD4 bromodomain 1 using H4Ac4 peptide by amplified luminescent proximity homogeneous assay
MV4-11 = assay: Cytotoxicity against human MV4-11 cells after 72 hrs by MTS assay; type: functional, cell-based; details: MV4-11, 72 h

CREB-binding protein, sequence (Q92793 whole entry): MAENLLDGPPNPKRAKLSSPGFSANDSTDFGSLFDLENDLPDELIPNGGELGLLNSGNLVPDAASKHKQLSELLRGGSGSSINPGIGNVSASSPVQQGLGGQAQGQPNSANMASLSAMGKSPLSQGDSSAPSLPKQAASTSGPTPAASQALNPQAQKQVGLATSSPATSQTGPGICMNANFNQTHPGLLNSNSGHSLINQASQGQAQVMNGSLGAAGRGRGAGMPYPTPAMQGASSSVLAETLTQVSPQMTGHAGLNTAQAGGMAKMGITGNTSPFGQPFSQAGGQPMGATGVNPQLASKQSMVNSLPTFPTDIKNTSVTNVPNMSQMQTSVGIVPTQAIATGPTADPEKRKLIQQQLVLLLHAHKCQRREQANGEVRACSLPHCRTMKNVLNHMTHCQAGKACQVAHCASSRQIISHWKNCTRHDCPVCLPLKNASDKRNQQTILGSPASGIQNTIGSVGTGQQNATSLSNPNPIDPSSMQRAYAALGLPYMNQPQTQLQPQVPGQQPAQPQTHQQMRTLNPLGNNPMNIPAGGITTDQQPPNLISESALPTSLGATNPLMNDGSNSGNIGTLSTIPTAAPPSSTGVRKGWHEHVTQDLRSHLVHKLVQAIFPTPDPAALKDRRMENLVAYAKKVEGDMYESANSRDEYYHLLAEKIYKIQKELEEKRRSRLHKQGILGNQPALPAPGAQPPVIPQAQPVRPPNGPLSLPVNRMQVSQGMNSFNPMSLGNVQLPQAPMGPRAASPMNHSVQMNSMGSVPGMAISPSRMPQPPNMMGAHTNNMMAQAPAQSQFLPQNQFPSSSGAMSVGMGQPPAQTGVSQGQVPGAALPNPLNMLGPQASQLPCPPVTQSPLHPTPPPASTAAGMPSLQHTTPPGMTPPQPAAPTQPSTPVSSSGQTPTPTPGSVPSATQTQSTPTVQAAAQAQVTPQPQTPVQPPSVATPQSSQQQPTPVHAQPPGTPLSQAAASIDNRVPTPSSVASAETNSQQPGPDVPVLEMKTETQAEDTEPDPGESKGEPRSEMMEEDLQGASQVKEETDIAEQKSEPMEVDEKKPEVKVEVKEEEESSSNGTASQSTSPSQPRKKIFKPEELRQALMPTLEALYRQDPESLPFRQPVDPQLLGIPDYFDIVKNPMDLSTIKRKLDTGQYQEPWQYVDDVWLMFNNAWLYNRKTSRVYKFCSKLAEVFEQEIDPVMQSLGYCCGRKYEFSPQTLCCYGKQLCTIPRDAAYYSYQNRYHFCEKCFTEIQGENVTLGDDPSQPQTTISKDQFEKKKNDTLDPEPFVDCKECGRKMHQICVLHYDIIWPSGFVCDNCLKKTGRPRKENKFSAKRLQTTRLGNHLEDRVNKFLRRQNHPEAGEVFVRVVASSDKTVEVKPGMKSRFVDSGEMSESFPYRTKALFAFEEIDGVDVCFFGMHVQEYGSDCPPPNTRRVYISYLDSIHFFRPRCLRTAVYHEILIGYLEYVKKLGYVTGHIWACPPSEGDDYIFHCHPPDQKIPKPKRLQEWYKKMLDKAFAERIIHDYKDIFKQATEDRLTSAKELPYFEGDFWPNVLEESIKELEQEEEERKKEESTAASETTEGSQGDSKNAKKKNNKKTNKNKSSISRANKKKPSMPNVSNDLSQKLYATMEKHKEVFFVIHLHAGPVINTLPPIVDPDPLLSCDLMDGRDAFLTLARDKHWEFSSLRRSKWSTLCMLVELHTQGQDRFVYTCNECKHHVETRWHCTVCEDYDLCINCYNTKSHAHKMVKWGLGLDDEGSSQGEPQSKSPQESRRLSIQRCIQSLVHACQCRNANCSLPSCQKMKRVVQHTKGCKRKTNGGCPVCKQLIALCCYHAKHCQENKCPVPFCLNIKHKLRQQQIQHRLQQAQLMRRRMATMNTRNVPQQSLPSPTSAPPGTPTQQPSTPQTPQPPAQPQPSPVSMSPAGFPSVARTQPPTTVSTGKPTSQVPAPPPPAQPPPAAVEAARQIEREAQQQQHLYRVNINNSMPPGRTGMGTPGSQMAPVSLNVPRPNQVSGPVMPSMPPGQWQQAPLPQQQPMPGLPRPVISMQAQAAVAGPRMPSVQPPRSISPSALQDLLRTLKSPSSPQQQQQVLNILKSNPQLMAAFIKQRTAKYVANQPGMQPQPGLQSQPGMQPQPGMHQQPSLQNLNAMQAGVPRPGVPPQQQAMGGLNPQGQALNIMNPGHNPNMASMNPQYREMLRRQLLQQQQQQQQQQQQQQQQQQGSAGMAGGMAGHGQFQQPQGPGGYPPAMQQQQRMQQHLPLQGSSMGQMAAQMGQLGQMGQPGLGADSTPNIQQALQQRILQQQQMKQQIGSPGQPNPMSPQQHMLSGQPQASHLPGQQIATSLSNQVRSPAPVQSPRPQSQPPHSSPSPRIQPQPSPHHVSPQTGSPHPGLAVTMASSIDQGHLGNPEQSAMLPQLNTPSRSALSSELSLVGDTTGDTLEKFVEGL

CCOc1cc(-c2c(C)noc2C)cc(C(C)O)c1 (stereo not given)
Ratio IC50 (Homo sapiens): 6

Cc1noc(C)c1-c1cc(O)cc(C(O)c2ccccc2)c1 (racemic)
IC50 (A549): > 10000 nM | Activity (NCI-H1975 [1]): Active | IC50 (U2OS): > 100000 nM | IC50 (NCI-H1975 [2]): > 10000 nM | IC50 (HeLa): > 100000 nM

Cc1noc(C)c1-c1cc(OCCO)cc(C(O)c2ccccc2)c1 (stereo not given)
IC50 (CREB-binding protein): 2810 nM | IC50 [3]: 1170 nM

Cc1sc2c(c1C)C(c1ccc(Cl)cc1)=N[C@@H](CC(=O)OC(C)(C)C)c1nnc(C)n1-2
IC50 (MV4-11): 242 nM | IC50 (U2OS): > 100000 nM | IC50 (HeLa): > 100000 nM

CC(=O)Oc1cc(-c2c(C)noc2C)cc(C(O)c2ccccc2)c1 (racemic)
IC50 (CREB-binding protein): 2480 nM | IC50 (A549): > 10000 nM | Activity (NCI-H1975 [1]): Active | IC50 (U2OS): > 100000 nM | IC50 (NCI-H1975 [2]): > 10000 nM | IC50 (HeLa): > 100000 nM

Cc1noc(C)c1-c1cc(O)cc(C(=O)c2ccccc2)c1
IC50 [3]: 544 nM

COCCOc1cc(-c2c(C)noc2C)cc(C(O)c2ccccc2)c1 (stereo not given)
IC50 (CREB-binding protein): 2070 nM | IC50 [3]: 1380 nM

COc1cc(-c2c(C)noc2C)cc(C(O)c2ccccc2)c1 (stereo not given)
IC50 (CREB-binding protein): 3960 nM | IC50 [3]: 1360 nM

CCOc1cc(-c2c(C)noc2C)cc(C(O)c2ccccc2)c1 (stereo not given)
IC50 (CREB-binding protein): 4100 nM | Ratio IC50 (Homo sapiens): 6 | IC50 [3]: 640 nM
